Published values from different studies.
Target: TRAF2 and NCK-interacting protein kinase (TNIK, Homo sapiens, UniProt Q9UKE5)

SMILES	read-out	action	method	concentration	endpoint	value
Cn1c2c(c3ccc(Cl)c(Cl)c31)C(C#N)C1(CCCCC1)NC2=O (racemic)	thermal stability	–	DSF	10 µM	ΔTm	0 °C
O=C(CSc1nc2nccnc2c(=O)n1CCc1ccccc1)Nc1nccs1	enzyme activity	inhibitor	–	10 µM	inhibition	-4%
CN(C)c1ncnc(-c2ccc3nc(Nc4cc(CN5CCN(C(=O)CC(F)(F)F)CC5)ccn4)[nH]c3c2)c1Cl	cell-free assay	–	competition with immobilised ligand	1 µM	remaining binding	53%
N#CC1c2c([nH]c3c(Cl)c(Cl)ccc23)C(=O)NC12CCCCC2 (racemic)	thermal stability	–	DSF	10 µM	ΔTm	0 °C
Nc1ncnc2occ(-c3ccc(NC(=O)Nc4cc(C(F)(F)F)ccc4F)cc3)c12	cell-free assay	inhibitor	–	20 µM	remaining signal	6.9%
CN1CCC2(CC1)NC(=O)c1c(c3ccc(Cl)c(Cl)c3n1C)C2C#N (racemic)	thermal stability	–	DSF	10 µM	ΔTm	0 °C
C[C@@H]1CN(c2cc(-c3nn(C)c4ccc(OC5(C)CC5)cc34)ncn2)C[C@H](C)O1	cell-free assay	–	competition with immobilised ligand	1 µM	remaining binding	80%
CNC(=O)c1cc2c(Oc3ccc(NC(=O)C4(C(=O)Nc5ccc(F)cc5)CC4)cc3)ccnc2cc1OC	enzyme activity	inhibitor	radiometric	1 µM	inhibition	73%
CC1(C)NC(=O)c2[nH]c3c(Cl)c(Cl)ccc3c2C1C#N (stereo not drawn)	thermal stability	–	DSF	10 µM	ΔTm	0 °C
O=C(O)[C@H]1[C@H](Cn2nnc3ccccc3c2=O)CC[C@@H]1C(=O)c1ccc(OCCC2CCOCC2)cc1	cell-free assay	–	competition with immobilised ligand	1 µM	remaining binding	84%
CC(C)(O)[C@H]1CC[C@H](Nc2ccc3ncc(-c4cccc(C(F)(F)F)c4)n3n2)CC1	enzyme activity	inhibitor	–	1 µM	remaining activity	96.9%
CS(=O)(=O)c1cc(C2(NC(=O)c3cncc4c3cnn4-c3ccc(F)cc3)CC2)ccn1	cell-free assay	–	competition with immobilised ligand	1 µM	remaining binding	95%
c1ccc(CNc2nc(N3CCOc4ccccc43)nc3c2CCCC3)cc1	target engagement in cells	inhibitor	chemoproteomics	20 mM	inhibition	-8%
Cn1nc(C(=O)NCc2ccc(C(=O)O)cc2)cc1-c1ccc2[nH]ccc2c1	cell-free assay	–	competition with immobilised ligand	0.1 µM	remaining binding	97%
Cn1c2c(c3ccc(Cl)c(Cl)c31)C(C#N)C1(CCOCC1)NC2=O (stereo not drawn)	thermal stability	–	DSF	10 µM	ΔTm	-0.1 °C
COc1cc(Cl)c(C(=O)N[C@@H](CN[C@H]2CC[C@@H](N)CC2)Cc2ccc(C#N)cc2)cc1-c1ccc(CN[C@H](C)c2ccc(C)cc2)o1	enzyme activity	inhibitor	–	1 µM	remaining activity	100%
Cn1cnc(Br)c1C1=CN(c2ncnc3[nH]cnc23)CCS1	enzyme activity	inhibitor	radiometric	2 µM	inhibition	88.7%
O=C(Nc1cnn(-c2csc(C(=O)NC3COC3)c2)c1)Nc1c(F)cccc1Cl	enzyme activity	inhibitor	–	5 µM	remaining activity	84.3%
Cn1cc(Cl)c2c(Oc3c(F)cc(Nc4cc(Cl)nc(N)n4)cc3F)ccnc21	cell-free assay	–	competition with immobilised ligand	0.1 µM	remaining binding	96%
Cn1c2c(c3ccc(Cl)c(Cl)c31)C(C#N)C(C)(C)NC2=O (stereo not drawn)	thermal stability	–	DSF	10 µM	ΔTm	-0.4 °C
CN1CC(Oc2cnc(C#N)cc2-c2ccn3nc(NC(=O)C4CC4)cc3c2)C1	enzyme activity	inhibitor	–	1 µM	inhibition	29%
